Calls of active or inactive are those of the source. The calls are words filed in the database; no cut-off is given here.
What was measured:
SMMC-7721 = experiment: Antiproliferative activity against human SMMC7721 cells after 72 hrs by MTT assay; assay type: functional, cell-based; conditions: SMMC-7721, 72 h
Summary of the method: (§1)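 HeLa and SMMC-7721 cells in log phase were seeded at 4000-6000 cells/well. After 24 h, quadruplicate wells were treated with a series of concentrations for 72 h. DMSO stocks were 5 mmol/L, with final DMSO below 0.1%. MTT (10 mg/mL in PBS) was added for 4 h, medium replaced with DMSO, and OD read at 490 nm. IC50 came from at least five concentrations; mean and SD of at least three independent experiments.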

HeLa [1] = experiment: Induction of apoptosis in human HeLa cells assessed as late apoptotic cells at 0.15 uM after 24 hrs by annexin V-FITC/propidium iodide staining-based flow cytometric method (reference value: 0.15%); assay type: functional
HeLa [2] = experiment: Cell cycle arrest in human HeLa cells assessed as accumulation at sub G1 phase at 0.25 uM after 24 hrs by propidium iodide staining-based flow cytometric method (reference value: 7.6%); assay type: functional
HeLa [3] = experiment: Cell cycle arrest in human HeLa cells assessed as accumulation at G0/G1 phase at 0.20 uM after 24 hrs by propidium iodide staining-based flow cytometric method (reference value: 62.2%); assay type: functional
HeLa [4] = experiment: Cell cycle arrest in human HeLa cells assessed as accumulation at sub G1 phase at 0.15 uM after 24 hrs by propidium iodide staining-based flow cytometric method (reference value: 7.6%); assay type: functional
HeLa [5] = experiment: Induction of apoptosis in human HeLa cells assessed as viable cells at 0.10 uM after 24 hrs by annexin V-FITC/propidium iodide staining-based flow cytometric method (reference value: 97.39%); assay type: functional; conditions: read-out: Activity
HeLa [6] = experiment: Antiproliferative activity against human HeLa cells after 72 hrs by MTT assay; assay type: functional, cell-based; summary of the method: as §1
HeLa [7] = experiment: Induction of apoptosis in human HeLa cells assessed as plasmatorrhexis at 0.10 to 0.20 uM by microscopic method; assay type: functional, cell-based
Summary of the method: (§2)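 Morphology of HeLa cells was examined by light microscopy after 24 h exposure to 0.10, 0.15 or 0.20 μM, or 0.1% DMSO, alongside the annexin V/PI experiment.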

HeLa [8] = experiment: Cell cycle arrest in human HeLa cells assessed as accumulation at S phase at 0.15 uM after 24 hrs by propidium iodide staining-based flow cytometric method (reference value: 10.3%); assay type: functional
HeLa [9] = experiment: Induction of apoptosis in human HeLa cells assessed as membrane blebbing at 0.10 to 0.20 uM by microscopic method; assay type: functional, cell-based; summary of the method: as §2
HeLa [10] = experiment: Induction of apoptosis in human HeLa cells assessed as viable cells at 0.15 uM after 24 hrs by annexin V-FITC/propidium iodide staining-based flow cytometric method (reference value: 97.39%); assay type: functional; conditions: read-out: Activity
HeLa [11] = experiment: Cell cycle arrest in human HeLa cells assessed as accumulation at G2/M phase at 0.20 uM after 24 hrs by propidium iodide staining-based flow cytometric method (reference value: 19.9%); assay type: functional
HeLa [12] = experiment: Induction of apoptosis in human HeLa cells assessed as necrotic cells at 0.10 uM after 24 hrs by annexin V-FITC/propidium iodide staining-based flow cytometric method (reference value: 0.15%); assay type: functional
HeLa [13] = experiment: Cell cycle arrest in human HeLa cells assessed as accumulation at sub G1 phase at 0.10 uM after 24 hrs by propidium iodide staining-based flow cytometric method (reference value: 7.6%); assay type: functional
HeLa [14] = experiment: Induction of apoptosis in human HeLa cells after 24 hrs by annexin V-FITC/propidium iodide staining-based flow cytometric method; assay type: functional, cell-based
HeLa [15] = experiment: Cell cycle arrest in human HeLa cells assessed as accumulation at G2/M phase at 0.25 uM after 24 hrs by propidium iodide staining-based flow cytometric method (reference value: 19.9%); assay type: functional
HeLa [16] = experiment: Cell cycle arrest in human HeLa cells assessed as accumulation at sub G1 phase at 0.20 uM after 24 hrs by propidium iodide staining-based flow cytometric method (reference value: 7.6%); assay type: functional
Tubulin = experiment: Inhibition of tubulin (unknown origin) polymerization after 40 mins by fluorescence assay; assay type: protein-complex assay, Homo sapiens
Summary of the method: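 Fluorescence-based kit assay. Compounds, in duplicate, were warmed 1 min at 37 °C, then cold tubulin mix was added (2 mg/mL tubulin in 80 mM PIPES pH 6.9, 2.0 mM MgCl2, 0.5 mM EGTA, 1.0 mM GTP, 15% glycerol). Assembly was read at ex 360/em 450 nm each minute for 1 h at 37 °C; 0.1% DMSO vehicle. IC50 is the concentration halving assembly extent at 40 min, from four concentrations.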

HeLa [17] = experiment: Induction of apoptosis in human HeLa cells assessed as late apoptotic cells at 0.20 uM after 24 hrs by annexin V-FITC/propidium iodide staining-based flow cytometric method (reference value: 0.15%); assay type: functional
HeLa [18] = experiment: Induction of apoptosis in human HeLa cells assessed as necrotic cells at 0.20 uM after 24 hrs by annexin V-FITC/propidium iodide staining-based flow cytometric method (reference value: 0.15%); assay type: functional
HeLa [19] = experiment: Cell cycle arrest in human HeLa cells assessed as accumulation at S phase at 0.25 uM after 24 hrs by propidium iodide staining-based flow cytometric method (reference value: 10.3%); assay type: functional
HeLa [20] = experiment: Induction of apoptosis in human HeLa cells assessed as viable cells at 0.20 uM after 24 hrs by annexin V-FITC/propidium iodide staining-based flow cytometric method (reference value: 97.39%); assay type: functional; conditions: read-out: Activity
Sus scrofa = species: Sus scrofa; experiment: Competitive binding affinity to porcine brain tubulin preincubated for 1 hr followed by colchicine addition measured after 1 hr by fluorescence assay
Summary of the method: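 Tubulin (4 μM) in 80 mM PIPES pH 6.9, 2 mM MgCl2 and 0.5 mM EGTA was preincubated 1 h at 37 °C with 0.1, 1, 5 or 10 μM test agent, with DMSO as control. Colchicine (10 μM) was then added for another 1 h at 37 °C. Tubulin-colchicine fluorescence was read at ex 340/em 435 nm and normalized to DMSO; at least three replicates, mean ± SD.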

HeLa [21] = experiment: Cell cycle arrest in human HeLa cells assessed as accumulation at S phase at 0.10 uM after 24 hrs by propidium iodide staining-based flow cytometric method (reference value: 10.3%); assay type: functional
HeLa [22] = experiment: Induction of apoptosis in human HeLa cells assessed as late apoptotic cells at 0.10 uM after 24 hrs by annexin V-FITC/propidium iodide staining-based flow cytometric method (reference value: 0.15%); assay type: functional
HeLa [23] = experiment: Induction of apoptosis in human HeLa cells assessed as early apoptotic cells at 0.10 uM after 24 hrs by annexin V-FITC/propidium iodide staining-based flow cytometric method (reference value: 2.31%); assay type: functional
HeLa [24] = experiment: Cell cycle arrest in human HeLa cells assessed as accumulation at S phase at 0.20 uM after 24 hrs by propidium iodide staining-based flow cytometric method (reference value: 10.3%); assay type: functional

IC50 (SMMC-7721): 71 nM | IC50 (HeLa [6]): 126 nM | IC50 (Tubulin): 3970 nM | Activity (Sus scrofa): Dose-dependent effect
Compound: COC(=O)c1ccc2c(c1)NC(=O)CN2C(=O)c1cc(OC)c(OC)c(OC)c1
Activity (HeLa [1]): 9.95% | Activity (HeLa [2]): 33.1% | Activity (HeLa [3]): 18.4% | Activity (HeLa [4]): 31.6% | viability at 0.1 µM (HeLa [5]): 76.1% | Activity (HeLa [7]): Active | Activity (HeLa [8]): 8.3% | Activity (HeLa [9]): Active | viability at 0.15 µM (HeLa [10]): 69.7% | Activity (HeLa [11]): 40.4% | Activity (HeLa [12]): 3.9% | Activity (HeLa [13]): 13.1% | Activity (HeLa [14]): Dose-dependent effect | Activity (HeLa [15]): 44.6% | Activity (HeLa [16]): 32.9% | Activity (HeLa [17]): 14.4% | Activity (HeLa [18]): 6.36% | Activity (HeLa [19]): 8.3% | viability at 0.2 µM (HeLa [20]): 62.2% | Activity (HeLa [21]): 9.9% | Activity (HeLa [22]): 7.87% | Activity (HeLa [23]): 12.1% | Activity (HeLa [24]): 8%

Reference: ChEMBL document CHEMBL4251573, “Synthesis and biological evaluation of N-substituted 3-oxo-1,2,3,4-tetrahydro-quinoxaline-6-carboxylic acid derivatives as tubulin polymerization inhibitors” (Eur J Med Chem, 2018)
